{"source": "paper PMC7658073", "about": "(Clinical Pharmacokinetics, 2020)", "key": {"Human mass balance study": {"experiment": "Human mass balance study", "assay_type": "in vivo", "details": "14C-labeled vericiguat 5 mg oral", "procedure,_shortened": "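Open-label, non-randomized, non-placebo-controlled study in six healthy male volunteers. Single oral solution of 5 mg [14C]-labelled test compound given fasting. Urine and feces collected up to 336 h and total radioactivity measured as % of dose, summarized descriptively as mean (range). Plasma components expressed as share of total radioactivity AUC.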"}, "[1]": {"experiment": "Phase I DDI study with omeprazole and magnesium/aluminum hydroxide", "assay_type": "in vivo, human", "procedure,_shortened": "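Randomized, open-label, three-fold crossover in healthy men. Test compound 5 mg single oral dose given fasting: alone; with omeprazole 40 mg QD for 5 days (pre- and co-dosed); or with a single 10 mL magnesium hydroxide 600 mg/aluminum oxide 900 mg antacid.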"}, "[2]": {"experiment": "Phase I DDI study with digoxin", "assay_type": "in vivo, human", "details": "with digoxin 0.375 mg QD vs vericiguat 10 mg alone, fed"}, "P-glycoprotein": {"biological_target": "P-glycoprotein (Homo sapiens, UniProt P08183)", "sequence (P08183 whole entry)": "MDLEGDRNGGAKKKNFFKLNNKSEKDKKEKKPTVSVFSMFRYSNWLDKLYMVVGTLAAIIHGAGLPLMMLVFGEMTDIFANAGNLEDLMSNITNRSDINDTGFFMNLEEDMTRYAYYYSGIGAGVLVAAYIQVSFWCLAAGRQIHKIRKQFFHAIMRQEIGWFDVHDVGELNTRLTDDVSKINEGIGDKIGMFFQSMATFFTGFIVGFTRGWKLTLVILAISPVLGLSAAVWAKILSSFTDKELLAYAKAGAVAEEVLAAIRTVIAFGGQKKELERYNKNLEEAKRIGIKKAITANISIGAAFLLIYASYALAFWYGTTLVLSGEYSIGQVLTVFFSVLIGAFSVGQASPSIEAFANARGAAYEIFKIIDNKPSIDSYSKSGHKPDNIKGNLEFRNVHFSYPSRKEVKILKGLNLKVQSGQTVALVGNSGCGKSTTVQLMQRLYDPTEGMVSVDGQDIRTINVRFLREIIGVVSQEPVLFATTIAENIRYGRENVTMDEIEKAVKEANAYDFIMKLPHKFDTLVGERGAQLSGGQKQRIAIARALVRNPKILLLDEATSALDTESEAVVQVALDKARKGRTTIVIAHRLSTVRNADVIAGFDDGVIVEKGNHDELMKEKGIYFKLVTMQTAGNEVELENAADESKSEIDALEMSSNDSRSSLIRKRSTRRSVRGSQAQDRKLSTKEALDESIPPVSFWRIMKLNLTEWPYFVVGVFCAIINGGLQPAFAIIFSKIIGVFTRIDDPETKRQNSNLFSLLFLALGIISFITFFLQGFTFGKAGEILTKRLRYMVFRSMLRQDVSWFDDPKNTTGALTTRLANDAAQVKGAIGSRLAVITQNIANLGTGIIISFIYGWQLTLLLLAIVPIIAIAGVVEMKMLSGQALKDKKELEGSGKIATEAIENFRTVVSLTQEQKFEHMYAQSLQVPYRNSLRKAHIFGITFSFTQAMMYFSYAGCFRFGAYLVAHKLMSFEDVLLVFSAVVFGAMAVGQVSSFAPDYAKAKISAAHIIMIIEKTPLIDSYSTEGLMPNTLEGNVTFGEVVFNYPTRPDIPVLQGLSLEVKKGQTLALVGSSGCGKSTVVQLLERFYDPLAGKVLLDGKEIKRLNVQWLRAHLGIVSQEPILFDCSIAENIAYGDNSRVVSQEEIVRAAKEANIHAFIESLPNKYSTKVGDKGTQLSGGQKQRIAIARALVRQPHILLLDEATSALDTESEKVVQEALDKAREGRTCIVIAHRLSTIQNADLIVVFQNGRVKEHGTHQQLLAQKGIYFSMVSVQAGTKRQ", "experiment": "Substrate properties towards P-gp", "assay_type": "in vitro ADME"}, "MATE2K": {"biological_target": "MATE2K (Homo sapiens, UniProt Q86VL8)", "sequence (Q86VL8 1-566 isoform Q86VL8-3)": "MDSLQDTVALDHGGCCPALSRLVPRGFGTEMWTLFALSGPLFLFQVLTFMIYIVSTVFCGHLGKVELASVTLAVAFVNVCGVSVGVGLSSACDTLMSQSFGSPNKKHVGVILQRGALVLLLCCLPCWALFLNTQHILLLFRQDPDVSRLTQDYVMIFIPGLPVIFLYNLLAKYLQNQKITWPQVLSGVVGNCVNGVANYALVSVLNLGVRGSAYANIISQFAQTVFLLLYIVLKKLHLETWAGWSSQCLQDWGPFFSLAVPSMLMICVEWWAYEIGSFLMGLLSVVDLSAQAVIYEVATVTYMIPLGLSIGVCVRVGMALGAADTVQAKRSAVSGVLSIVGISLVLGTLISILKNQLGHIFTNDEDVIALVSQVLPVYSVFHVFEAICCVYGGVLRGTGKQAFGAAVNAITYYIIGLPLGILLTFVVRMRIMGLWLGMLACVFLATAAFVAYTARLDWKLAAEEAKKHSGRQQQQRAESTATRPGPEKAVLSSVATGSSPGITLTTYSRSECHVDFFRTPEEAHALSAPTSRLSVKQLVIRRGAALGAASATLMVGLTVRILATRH", "experiment": "Inhibitory potency towards MATE2K", "assay_type": "in vitro ADME"}, "UGT1A4": {"biological_target": "T1, UGT1A4 (Homo sapiens, UniProt P22310)", "T1 sequence (P22310 29-534)": "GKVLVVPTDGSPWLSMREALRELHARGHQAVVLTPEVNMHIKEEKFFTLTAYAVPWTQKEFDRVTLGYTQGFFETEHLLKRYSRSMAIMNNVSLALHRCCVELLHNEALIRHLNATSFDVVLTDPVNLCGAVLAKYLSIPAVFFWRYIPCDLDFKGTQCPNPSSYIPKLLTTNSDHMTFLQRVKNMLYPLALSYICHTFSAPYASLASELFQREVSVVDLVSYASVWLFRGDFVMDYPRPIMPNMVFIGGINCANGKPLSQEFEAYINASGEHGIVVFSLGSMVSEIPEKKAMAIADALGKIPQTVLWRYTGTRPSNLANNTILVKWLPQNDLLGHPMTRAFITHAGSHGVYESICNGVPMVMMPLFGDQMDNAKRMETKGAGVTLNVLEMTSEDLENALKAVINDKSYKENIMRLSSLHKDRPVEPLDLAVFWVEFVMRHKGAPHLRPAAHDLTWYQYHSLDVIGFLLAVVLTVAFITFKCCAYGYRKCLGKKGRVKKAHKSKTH", "experiment": "Inhibitory potency towards UGT isoforms: UGT1A4", "assay_type": "in vitro ADME"}, "UGT1A9": {"biological_target": "T2, UGT1A9 (Homo sapiens, UniProt O60656)", "T2 sequence (O60656 26-530)": "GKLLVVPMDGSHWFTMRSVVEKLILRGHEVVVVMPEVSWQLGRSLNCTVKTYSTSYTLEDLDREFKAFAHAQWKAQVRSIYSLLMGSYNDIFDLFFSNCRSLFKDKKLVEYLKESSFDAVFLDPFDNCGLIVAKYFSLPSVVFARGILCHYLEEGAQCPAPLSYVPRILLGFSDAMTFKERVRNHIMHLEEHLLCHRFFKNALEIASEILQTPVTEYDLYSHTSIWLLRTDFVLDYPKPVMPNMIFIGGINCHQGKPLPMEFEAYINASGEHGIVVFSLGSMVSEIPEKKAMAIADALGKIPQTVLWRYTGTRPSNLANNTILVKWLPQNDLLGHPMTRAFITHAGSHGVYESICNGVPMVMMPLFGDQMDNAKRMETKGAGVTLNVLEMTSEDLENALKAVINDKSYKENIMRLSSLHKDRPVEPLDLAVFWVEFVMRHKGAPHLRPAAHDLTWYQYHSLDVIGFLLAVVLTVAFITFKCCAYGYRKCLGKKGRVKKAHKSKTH", "experiment": "Inhibitory potency towards UGT isoforms: UGT1A9", "assay_type": "in vitro ADME"}, "OATP1B1": {"biological_target": "T3, OATP1B1 (Homo sapiens, UniProt Q9Y6L6)", "T3 sequence (Q9Y6L6 1-691)": "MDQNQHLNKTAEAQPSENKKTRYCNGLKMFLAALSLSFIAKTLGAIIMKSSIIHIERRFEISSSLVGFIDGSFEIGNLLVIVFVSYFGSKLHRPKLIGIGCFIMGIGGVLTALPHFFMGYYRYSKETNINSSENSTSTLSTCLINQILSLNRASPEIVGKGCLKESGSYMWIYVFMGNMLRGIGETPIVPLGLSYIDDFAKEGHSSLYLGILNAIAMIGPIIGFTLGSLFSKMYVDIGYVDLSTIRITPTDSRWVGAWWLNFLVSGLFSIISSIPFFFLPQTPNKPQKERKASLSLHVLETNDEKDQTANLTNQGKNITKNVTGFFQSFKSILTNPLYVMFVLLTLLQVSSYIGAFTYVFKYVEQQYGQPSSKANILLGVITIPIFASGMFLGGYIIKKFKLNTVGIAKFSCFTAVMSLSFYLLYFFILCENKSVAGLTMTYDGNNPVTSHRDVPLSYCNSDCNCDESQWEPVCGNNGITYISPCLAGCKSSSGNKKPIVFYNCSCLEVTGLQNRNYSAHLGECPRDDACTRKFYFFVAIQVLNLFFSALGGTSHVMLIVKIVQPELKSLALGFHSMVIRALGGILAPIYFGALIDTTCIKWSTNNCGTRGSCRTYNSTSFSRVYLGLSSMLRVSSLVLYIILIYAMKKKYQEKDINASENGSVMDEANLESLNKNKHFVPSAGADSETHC", "experiment": "Inhibitory potency towards OATP1B1", "assay_type": "in vitro ADME"}, "CYP1A2": {"test_system": "CYP1A2", "experiment": "CYP induction in cultured human hepatocytes: CYP1A2", "assay_type": "in vitro ADME", "details": "three donors, up to 10,000 μg/L (23.5 µM)"}, "CYP3A4": {"test_system": "CYP3A4", "experiment": "CYP induction in cultured human hepatocytes: CYP3A4", "assay_type": "in vitro ADME", "details": "one of the three donors"}, "[3]": {"experiment": "pKa and pH-dependent solubility", "assay_type": "physicochemical"}, "[4]": {"details": "% of dose, listed as vericiguat"}, "[5]": {"details": "pre- and co-administration of omeprazole vs vericiguat alone"}}, "note": "Marks after values point to notes of the source that are not given here.", "data": [{"smiles": "COC(=O)Nc1c(N)nc(-c2nn(Cc3ccccc3F)c3ncc(F)cc23)nc1N", "note": "[Vericiguat]", "values": [{"measurement": "Share of total radioactivity AUC in human plasma", "setting": "Human mass balance study", "result": 27, "unit": "%"}, {"measurement": "Excretion in feces (range)", "setting": "Human mass balance study; % of dose", "result": "42.6 (38.3–46.5) %"}, {"measurement": "Excretion in urine (range)", "setting": "Human mass balance study; % of dose", "result": "9.0 (6.1–16.1) %"}, {"measurement": "Total excretion of analyte (urine plus feces) (range)", "setting": "Human mass balance study; % of dose", "result": "51.6 (46.0–62.6) %"}, {"measurement": "Excretion in feces (range)", "setting": "Human mass balance study; [4]", "result": 43, "unit": "%"}, {"measurement": "Excretion in urine (range)", "setting": "Human mass balance study; [4]", "result": 9.0, "unit": "%"}, {"measurement": "Radioactivity excreted via feces", "setting": "Human mass balance study; % of dose, mean (range)", "result": "45.2 (40.1–49.9) %"}, {"measurement": "Radioactivity excreted via urine", "setting": "Human mass balance study; % of dose, mean (range)", "result": "53.1^b (49.9–56.1) %"}, {"measurement": "Reduction in the bioavailability of vericiguat", "setting": "[1]; co-administration in fasting conditions of omeprazole (40 mg once daily) and magnesium/aluminum hydroxide (600/900 mg) relative to vericiguat alone", "result": "about 30%"}, {"measurement": "Reduction of AUC of vericiguat", "setting": "[1]; [5]", "result": 32, "unit": "%"}, {"measurement": "Reduction of Cmax of vericiguat", "setting": "[1]; [5]", "result": 49, "unit": "%"}, {"measurement": "Cmax of vericiguat, point estimate of treatment ratio", "setting": "[1]; with omeprazole 40 mg QD vs vericiguat 5 mg SD alone, fasting", "result": 0.504}, {"measurement": "AUC of vericiguat, point estimate of treatment ratio", "setting": "[2]", "result": 0.980}, {"measurement": "Cmax of vericiguat, point estimate of treatment ratio", "setting": "[2]", "result": 1.009}, {"measurement": "Substrate of P-glycoprotein", "setting": "P-glycoprotein", "result": "substrate"}, {"measurement": "IC50", "setting": "MATE2K", "result": "> 10", "unit": "µM"}, {"measurement": "IC50", "setting": "UGT1A4", "result": "> 50", "unit": "µM"}, {"measurement": "IC50", "setting": "UGT1A9", "result": 10.6, "unit": "µM"}, {"measurement": "Ki", "setting": "UGT1A9", "result": 6.6, "unit": "µM"}, {"measurement": "IC50", "setting": "OATP1B1", "result": "~16", "unit": "µM"}, {"measurement": "Induction of CYP1A2", "setting": "CYP1A2", "result": "no significant induction"}, {"measurement": "CYP3A4 mRNA induction relative to rifampicin [positive control] response", "setting": "CYP3A4; highest tested concentration", "result": 4, "unit": "%"}, {"measurement": "Increase in CYP3A4 messenger RNA", "setting": "CYP3A4; highest tested concentration 10,000 μg/L (23.5 µM)", "result": 2.7, "unit": "fold"}, {"measurement": "pH dependence of solubility", "setting": "[3]", "result": "lower in neutral conditions compared with acidic conditions"}, {"measurement": "pKa", "setting": "[3]", "result": 4.7}]}]}
